Measured values as given in ChEMBL document CHEMBL3244396, “Synthesis and antileukemic activity of 5-substituted 2,3-dihydro-6,7-bis(hydroxymethyl)-1H-pyrrolizine diesters” (J Med Chem, 1977).
Converted amounts (≈) assume the structure as drawn.

Tests used:
[1] = Cytotoxicity against human 9KB cells treated as ethanol solution; type: functional; conditions: read-out: ED50 (the source's name)
Procedure, shortened: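 Compound applied as an ethanol solution; activity read out as ED50 under the general screening protocol.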

L1210 [2] = assay: Antileukemic activity against mouse L1210 cells allografted in female CDF1 mouse assessed as change in body weight at 6.25 mg/kg, ip administered daily for 9 days as Klucel suspension starting 24 hrs after tumor inoculation; type: functional; conditions: route intraperitoneal
Procedure, shortened: (§1)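 Ascitic fluid carrying L1210 cells was inoculated ip. Compound was given ip as a Klucel (hydroxypropylcellulose) suspension in nine daily doses, starting 24 h after inoculation. Body-weight difference (treated minus control) was recorded on day 5. Survival was scored as %T/C of mean survival time.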

L1210 [3] = assay: Antileukemic activity against mouse L1210 cells allografted in female CDF1 mouse assessed as change in body weight at 12.5 mg/kg, ip administered daily for 9 days as Klucel suspension starting 24 hrs after tumor inoculation; type: functional; conditions: route intraperitoneal; procedure, shortened: as §1
L1210 [4] = assay: Antileukemic activity against mouse L1210 cells allografted in female CDF1 mouse assessed as change in body weight at 3.13 mg/kg, ip administered daily for 9 days as Klucel suspension starting 24 hrs after tumor inoculation; type: functional; conditions: route intraperitoneal; procedure, shortened: as §1
L1210 [5] = assay: Antileukemic activity against mouse L1210 cells allografted in female CDF1 mouse assessed as host mean survival time at 12.5 mg/kg, ip administered daily for 9 days as Klucel suspension starting 24 hrs after tumor inoculation relative to control; type: functional; conditions: route intraperitoneal
Procedure, shortened: (§2)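 L1210 leukemia given as an ascitic fluid cell inoculum, ip, to mice of the strain and sex in each line. Test material was given ip for nine daily doses starting 24 h after inoculation, in a Klucel (hydroxypropylcellulose) suspension. Read-out is mean survival time as %T/C versus controls, with >125 taken as significant.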

L1210 [6] = assay: Antileukemic activity against mouse L1210 cells allografted in female CDF1 mouse assessed as host mean survival time at 6.25 mg/kg, ip administered daily for 9 days as Klucel suspension starting 24 hrs after tumor inoculation relative to control; type: functional; conditions: route intraperitoneal; procedure, shortened: as §2
L1210 [7] = assay: Antileukemic activity against mouse L1210 cells allografted in female CDF1 mouse assessed as host mean survival time at 3.13 mg/kg, ip administered daily for 9 days as Klucel suspension starting 24 hrs after tumor inoculation relative to control; type: functional; conditions: route intraperitoneal; procedure, shortened: as §2
Mus musculus [8] = assay: Toxicity in male CDF1 mouse allografted with mouse P388 cells assessed as animal survival at 200 mg/kg, ip administered daily for 9 days as Klucel suspension starting 24 hrs after tumor inoculation; type: organism-based; set-up: dose 200 mg/kg, route intraperitoneal; conditions: in vivo
Procedure, shortened: (§3)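 P-388 leukemia ascitic fluid inoculated ip. Compound given ip as a suspension in Klucel (hydroxypropylcellulose), once daily for nine doses beginning 24 h post-inoculation. Acute toxicity assessed as toxicity-day survivors per group. Survival was followed up to 30 days, with 30-day survival counted as "cure". Follows NCI screening protocols.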

Mus musculus [9] = assay: Toxicity in female BDF1 mouse allografted with mouse P388 cells assessed as animal survival at 1.56 mg/kg, ip administered daily for 9 days as Klucel suspension starting 24 hrs after tumor inoculation; type: organism-based; set-up: dose 1.56 mg/kg, route intraperitoneal; conditions: in vivo; procedure, shortened: as §3
Mus musculus [10] = assay: Toxicity in female BDF1 mouse allografted with mouse P388 cells assessed as animal survival at 0.78 mg/kg, ip administered daily for 9 days as Klucel suspension starting 24 hrs after tumor inoculation; type: organism-based; set-up: dose 0.78 mg/kg, route intraperitoneal; conditions: in vivo; procedure, shortened: as §3
P388 [11] = assay: Antitumor activity against mouse P388 cells allografted in female CDF1 mouse assessed as disease cures by measuring 30-days host survival at 3.13 mg/kg, ip administered daily for 9 days as Klucel suspension starting 24 hrs after tumor inoculation relative to control; type: functional; conditions: route intraperitoneal
Procedure, shortened: (§4)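 P388 leukemia given as an ascitic fluid cell inoculum, ip, to mice of the strain and sex in each line. Nine daily ip doses were given in a Klucel (hydroxypropylcellulose) suspension, starting 24 h after inoculation. Read-out is median survival time as %T/C, with >125 taken as significant; a "cure" means 30-day survival.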

P388 [12] = assay: Antitumor activity against mouse P388 cells allografted in female CDF1 mouse assessed as disease cures by measuring 30-days host survival at 12.5 mg/kg, ip administered daily for 9 days as Klucel suspension starting 24 hrs after tumor inoculation relative to control; type: functional; conditions: route intraperitoneal; procedure, shortened: as §4
P388 [13] = assay: Antitumor activity against mouse P388 cells allografted in male CDF1 mouse assessed as disease cures by measuring 30-days host survival at 50 mg/kg, ip administered daily for 9 days as Klucel suspension starting 24 hrs after tumor inoculation relative to control; type: functional; conditions: route intraperitoneal; procedure, shortened: as §4
P388 [14] = assay: Antitumor activity against mouse P388 cells allografted in female BDF1 mouse assessed as disease cures by measuring 30-days host survival at 1.56 mg/kg, ip administered daily for 9 days as Klucel suspension starting 24 hrs after tumor inoculation relative to control; type: functional; conditions: route intraperitoneal; procedure, shortened: as §4
P388 [15] = assay: Antitumor activity against mouse P388 cells allografted in female BDF1 mouse assessed as disease cures by measuring 30-days host survival at 0.78 mg/kg, ip administered daily for 9 days as Klucel suspension starting 24 hrs after tumor inoculation relative to control; type: functional; conditions: route intraperitoneal; procedure, shortened: as §4
Mus musculus [16] = assay: Toxicity in female CDF1 mouse allografted with mouse P388 cells assessed as animal survival at 6.25 mg/kg, ip administered daily for 9 days as Klucel suspension starting 24 hrs after tumor inoculation; type: organism-based; set-up: dose 6.25 mg/kg, route intraperitoneal; conditions: in vivo; procedure, shortened: as §3
Mus musculus [17] = assay: Toxicity in female CDF1 mouse allografted with mouse P388 cells assessed as animal survival at 3.13 mg/kg, ip administered daily for 9 days as Klucel suspension starting 24 hrs after tumor inoculation; type: organism-based; set-up: dose 3.13 mg/kg, route intraperitoneal; conditions: in vivo; procedure, shortened: as §3
Mus musculus [18] = assay: Toxicity in female CDF1 mouse allografted with mouse P388 cells assessed as animal survival at 12.5 mg/kg, ip administered daily for 9 days as Klucel suspension starting 24 hrs after tumor inoculation; type: organism-based; set-up: dose 12.5 mg/kg, route intraperitoneal; conditions: in vivo; procedure, shortened: as §3
Mus musculus [19] = assay: Toxicity in male CDF1 mouse allografted with mouse P388 cells assessed as animal survival at 100 mg/kg, ip administered daily for 9 days as Klucel suspension starting 24 hrs after tumor inoculation; type: organism-based; set-up: dose 100 mg/kg, route intraperitoneal; conditions: in vivo; procedure, shortened: as §3
Mus musculus [20] = assay: Toxicity in female CDF1 mouse allografted with mouse L1210 cells assessed as animal survival at 6.25 mg/kg, ip administered daily for 9 days as Klucel suspension starting 24 hrs after tumor inoculation measured on fifth day; type: organism-based; set-up: dose 6.25 mg/kg, route intraperitoneal; conditions: in vivo
Procedure, shortened: (§5)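 L1210 leukemia passaged as ascitic fluid and inoculated ip. Test agent given ip as a Klucel (hydroxypropylcellulose) suspension, nine daily doses starting 24 h after tumor inoculation. Acute toxicity read as toxicity-day survivors per group (out of 6), recorded on day 5. Animal weight difference T − C was also recorded. Follows NCI screening protocols.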

Mus musculus [21] = assay: Toxicity in female CDF1 mouse allografted with mouse L1210 cells assessed as animal survival at 3.13 mg/kg, ip administered daily for 9 days as Klucel suspension starting 24 hrs after tumor inoculation measured on fifth day; type: organism-based; set-up: dose 3.13 mg/kg, route intraperitoneal; conditions: in vivo; procedure, shortened: as §5
P388 [22] = assay: Antitumor activity against mouse P388 cells allografted in male CDF1 mouse assessed as change in body weight at 25 mg/kg, ip administered daily for 9 days as Klucel suspension starting 24 hrs after tumor inoculation; type: functional; conditions: route intraperitoneal
Procedure, shortened: (§6)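 Ascitic fluid carrying P388 cells was inoculated ip. Compound was given ip in nine daily doses, starting 24 h after inoculation, in Klucel (hydroxypropylcellulose) suspension or in saline with Tween-80. Body-weight difference (treated minus control) was recorded on day 5. Survival was scored as %T/C of median survival time, and 30-day survival counted as cure.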

P388 [23] = assay: Antitumor activity against mouse P388 cells allografted in male CDF1 mouse assessed as change in body weight at 50 mg/kg, ip administered daily for 9 days as Klucel suspension starting 24 hrs after tumor inoculation; type: functional; conditions: route intraperitoneal; procedure, shortened: as §6
P388 [24] = assay: Antitumor activity against mouse P388 cells allografted in male CDF1 mouse assessed as change in body weight at 100 mg/kg, ip administered daily for 9 days as Klucel suspension starting 24 hrs after tumor inoculation; type: functional; conditions: route intraperitoneal; procedure, shortened: as §6
P388 [25] = assay: Antitumor activity against mouse P388 cells allografted in female CDF1 mouse assessed as change in body weight at 12.5 mg/kg, ip administered daily for 9 days as Klucel suspension starting 24 hrs after tumor inoculation; type: functional; conditions: route intraperitoneal; procedure, shortened: as §6
P388 [26] = assay: Antitumor activity against mouse P388 cells allografted in female CDF1 mouse assessed as change in body weight at 3.13 mg/kg, ip administered daily for 9 days as Klucel suspension starting 24 hrs after tumor inoculation; type: functional; conditions: route intraperitoneal; procedure, shortened: as §6
P388 [27] = assay: Antitumor activity against mouse P388 cells allografted in female CDF1 mouse assessed as change in body weight at 6.25 mg/kg, ip administered daily for 9 days as Klucel suspension starting 24 hrs after tumor inoculation; type: functional; conditions: route intraperitoneal; procedure, shortened: as §6
P388 [28] = assay: Antitumor activity against mouse P388 cells allografted in male CDF1 mouse assessed as change in body weight at 200 mg/kg, ip administered daily for 9 days as Klucel suspension starting 24 hrs after tumor inoculation; type: functional; conditions: route intraperitoneal; procedure, shortened: as §6
P388 [29] = assay: Antitumor activity against mouse P388 cells allografted in female BDF1 mouse assessed as change in body weight at 1.56 mg/kg, ip administered daily for 9 days as Klucel suspension starting 24 hrs after tumor inoculation; type: functional; conditions: route intraperitoneal; procedure, shortened: as §6
P388 [30] = assay: Antitumor activity against mouse P388 cells allografted in female BDF1 mouse assessed as change in body weight at 0.78 mg/kg, ip administered daily for 9 days as Klucel suspension starting 24 hrs after tumor inoculation; type: functional; conditions: route intraperitoneal; procedure, shortened: as §6
P388 [31] = assay: Antitumor activity against mouse P388 cells allografted in female CDF1 mouse assessed as disease cures by measuring 30-days host survival at 6.25 mg/kg, ip administered daily for 9 days as Klucel suspension starting 24 hrs after tumor inoculation relative to control; type: functional; conditions: route intraperitoneal; procedure, shortened: as §4

SMILES: CNC(=O)OCc1c(COC(=O)NC)c(-c2ccc(F)cc2)n2c1CCC2
- EC50 [1]: 0.22 µg/mL (≈ 0.586 µM)
- Activity (L1210 [2]): 0.1 g
- Activity (L1210 [3]): 0.1 g
- Activity (L1210 [4]): 1.1 g
- T/C (L1210 [5]): 118%
- T/C (L1210 [6]): 107%
- T/C (L1210 [7]): 115%
- Activity (Mus musculus [8]): Toxic
- Activity (Mus musculus [9]): Non-toxic
- Activity (Mus musculus [10]): Non-toxic
- T/C (P388 [11]): 171%
- T/C (P388 [12]): 153%
- T/C (P388 [13]): 48%
- T/C (P388 [14]): 122%
- T/C (P388 [15]): 146%
- Activity (Mus musculus [16]): Non-toxic
- Activity (Mus musculus [17]): Non-toxic
- Activity (Mus musculus [18]): Non-toxic
- Activity (Mus musculus [19]): Toxic
- Activity (Mus musculus [20]): Non-toxic
- Activity (Mus musculus [21]): Non-toxic
- Activity (P388 [22]): -2 g
- Activity (P388 [23]): -3.4 g
- Activity (P388 [24]): -1.5 g
- Activity (P388 [25]): -3.3 g
- Activity (P388 [26]): -0.3 g
- Activity (P388 [27]): -1 g
- Activity (P388 [28]): -1.5 g
- Activity (P388 [29]): 0 g
- Activity (P388 [30]): 0.9 g
- T/C (P388 [31]): 145%
